Where a SMILES comes first, the peptide text is derived from it. [ ]: non-standard residue; d: D form. The star is where a group is joined. Piperazinyl(4-Ph) = c1ccc(N2CCN(*)CC2)cc1; dGly(2-thienyl) = N[C@@H](C(=O)O)c1cccs1
Experiments:
[1] = target: Endothelin-1 receptor (Homo sapiens) (UniProt P25101); test: Selectivity towards endothelin A receptor in human.
[2] = target: T1, Endothelin-1 receptor (Homo sapiens, UniProt P25101); test: Displacement of [125I]ET-1 from Endothelin A receptor
T1 sequence (P25101 whole entry): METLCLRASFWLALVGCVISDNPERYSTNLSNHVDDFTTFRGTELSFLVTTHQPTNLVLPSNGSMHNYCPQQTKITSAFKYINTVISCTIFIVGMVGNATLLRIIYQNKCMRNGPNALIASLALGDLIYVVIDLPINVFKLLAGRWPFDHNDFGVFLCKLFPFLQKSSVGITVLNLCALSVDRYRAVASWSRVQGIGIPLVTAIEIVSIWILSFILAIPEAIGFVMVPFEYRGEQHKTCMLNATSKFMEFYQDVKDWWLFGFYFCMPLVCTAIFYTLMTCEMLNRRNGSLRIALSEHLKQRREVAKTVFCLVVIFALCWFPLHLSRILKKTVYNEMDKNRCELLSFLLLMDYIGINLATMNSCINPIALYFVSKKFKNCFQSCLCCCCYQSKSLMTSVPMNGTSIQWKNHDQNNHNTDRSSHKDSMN

[3] = Cmax in rat plasma after oral dose (50 mg/Kg); format: ADME, organism-based; design: dose 50 mg/Kg, route oral
Outline: (§1)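 Rats given 50 mg/kg orally. Plasma was separated at once by centrifugation and stored at -80 °C. Proteins were precipitated with acetonitrile and drug measured by HPLC to give Cmax, AUC and t1/2.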

[4] = Half life period was determined; format: ADME, organism-based; settings: rat, in vivo
Outline: as §1

[5] = Compound was evaluated for area under the curve expressed as (h*ug/ml); format: ADME, organism-based; design: concentration or dose not given beside the values; settings: rat, in vivo
Outline: as §1

[6] = Half life period was evaluated in rat; 0.5-1.0; format: ADME, organism-based; settings: in vivo
[7] = target: Endothelin receptor (Rattus norvegicus) (UniProt P26684+P21451); test: Selectivity for endothelin A receptor over endothelin receptor B; format: protein assay
Sequence of Endothelin receptor (Rattus norvegicus) (P21451 whole entry, looked up, one chain of several): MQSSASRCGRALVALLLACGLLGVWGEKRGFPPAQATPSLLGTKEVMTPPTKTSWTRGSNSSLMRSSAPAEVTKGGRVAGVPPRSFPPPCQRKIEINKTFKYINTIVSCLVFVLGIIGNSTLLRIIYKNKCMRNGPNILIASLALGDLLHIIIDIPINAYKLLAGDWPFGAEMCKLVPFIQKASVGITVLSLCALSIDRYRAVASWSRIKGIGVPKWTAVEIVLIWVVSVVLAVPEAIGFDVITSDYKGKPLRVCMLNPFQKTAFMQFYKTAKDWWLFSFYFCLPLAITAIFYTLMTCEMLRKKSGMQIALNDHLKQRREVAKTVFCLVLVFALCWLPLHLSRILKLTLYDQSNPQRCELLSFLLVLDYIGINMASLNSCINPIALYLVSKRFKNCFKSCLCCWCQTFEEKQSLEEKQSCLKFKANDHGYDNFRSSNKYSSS

[8] = tested on: Rattus norvegicus; test: Compound was evaluated for oral dose to effect 50% inhibition of mean pulmonary arterial pressure (MPAP; format: functional, Artery
Outline: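 Acute hypoxia-induced pulmonary hypertension model in rats. Compound given orally; the oral dose giving 50% inhibition of the increase in mean pulmonary arterial pressure is reported.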

[9] = Compound was evaluated for oral bioavailability in rats; settings: rat, in vivo
[10] = target: T2, Endothelin-1 receptor (Rattus norvegicus, UniProt P26684); test: Binding affinity towards Endothelin A receptor
T2 sequence (P26684 whole entry): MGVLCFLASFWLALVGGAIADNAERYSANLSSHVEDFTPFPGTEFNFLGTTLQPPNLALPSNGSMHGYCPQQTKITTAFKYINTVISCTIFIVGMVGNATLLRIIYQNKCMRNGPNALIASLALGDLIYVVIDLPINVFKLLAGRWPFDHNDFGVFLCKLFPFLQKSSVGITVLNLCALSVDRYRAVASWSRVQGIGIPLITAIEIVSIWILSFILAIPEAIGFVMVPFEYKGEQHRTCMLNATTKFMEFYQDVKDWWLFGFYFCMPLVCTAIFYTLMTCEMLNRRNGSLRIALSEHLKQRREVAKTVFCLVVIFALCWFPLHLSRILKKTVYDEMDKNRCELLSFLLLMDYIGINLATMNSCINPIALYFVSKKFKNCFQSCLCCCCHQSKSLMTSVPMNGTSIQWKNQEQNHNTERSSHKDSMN

[11] = Maximal plasma concentration in rat after oral administration at 50 mg/kg; format: ADME, organism-based; design: dose 50 mg/kg, route oral
Outline: as §1

[12] = target: T3, Endothelin-1 receptor (Rattus norvegicus) (UniProt P26684); test: Selectivity towards endothelin A receptor in rat.
T3 sequence (whole entry): T2 sequence (P26684 whole entry)

## CCC(=O)c1cc(C)cc(C)c1NC(=O)c1sccc1S(=O)(=O)Nc1onc(C)c1Cl
[1]
  Selectivity: 214000
[2]
  IC50: 0.06 nM

## Cc1cc(C)c(OC2CC2)c(C)c1NC(=O)c1sccc1S(=O)(=O)Nc1onc(C)c1Cl
[3]
  Cmax: 6100 ng/mL

## CC(=O)c1c(C)c(C)cc(C)c1NC(=O)c1sccc1S(=O)(=O)Nc1onc(C)c1Cl
[4]
  half-life: 1.68 h
[5]
  AUC: 53.8 µg·h/mL
[3]
  Cmax: 10800 ng/mL
[1]
  Selectivity: 1.18e+06
[2]
  IC50: 0.02 nM

## Cc1cc(C)c(NS(C)(=O)=O)c(C)c1NC(=O)c1sccc1S(=O)(=O)Nc1onc(C)c1Cl
[3]
  Cmax: 2800 ng/mL

## CC(C)C[C@@H]1NC(=O)[C@@H](c2cccs2)NC(=O)[C@H](CC(=O)[O-])NC(=O)[C@H](CC(=O)N2CCN(c3ccccc3)CC2)NC(=O)[C@@H](CC(=O)[O-])NC(=O)[C@@H](Cc2c[nH]c3ccccc23)NC1=O.[Na+].[Na+] (cyclo(D(Piperazinyl(4-Ph))D[dGly(2-thienyl)]L[dW][dD]))
[6]
  half-life: 1 h
[7]
  Selectivity: 540

## Cc1cc(C)c(NC(=O)c2sccc2S(=O)(=O)Nc2onc(C)c2Cl)c(C)c1C#N
[3]
  Cmax: 17300 ng/mL

## Cc1cc(C)c(NC(=O)c2sccc2S(=O)(=O)Nc2onc(C)c2Cl)c(C(=O)CS(C)(=O)=O)c1
[4]
  half-life: 12.2 h
[8]
  ED50: > 5 mg/kg
[5]
  AUC: 636 µg·h/mL
[3]
  Cmax: 37300 ng/mL
[1]
  Selectivity: 66500
[9]
  bioavailability: 16%
[2]
  IC50: 0.1 nM

## Cc1cc(C)c(NC(=O)c2sccc2S(=O)(=O)Nc2onc(C)c2Cl)c(C(=O)O)c1
[1]
  Selectivity: 600
[2]
  IC50: 2.62 nM

## Cc1cc(C)c(NC(=O)c2sccc2S(=O)(=O)Nc2onc(C)c2Cl)c(C(=O)c2ccccc2)c1
[4]
  half-life: 3.95 h
[5]
  AUC: 141 µg·h/mL
[3]
  Cmax: 33400 ng/mL
[1]
  Selectivity: 46000
[2]
  IC50: 0.39 nM

## CCC(=O)c1c(C)c(C)cc(C)c1NC(=O)c1sccc1S(=O)(=O)Nc1onc(C)c1Cl
[4]
  half-life: 1.47 h
[5]
  AUC: 24.3 µg·h/mL
[3]
  Cmax: 13000 ng/mL
[1]
  Selectivity: 216000
[2]
  IC50: 0.03 nM

## CCCCc1ccc2c(n1)[C@@H](c1ccc(OC)cc1C[C@H](C)C(=O)O)[C@H](C(=O)O)[C@H]2c1ccc2c(c1)OCO2
[10]
  Ki: 0.034 nM
[9]
  bioavailability: 40%
[7]
  Selectivity: 3

## Cc1cc(C)c(NC(=O)c2sccc2S(=O)(=O)Nc2onc(C)c2Cl)c(C)c1CO
[3]
  Cmax: 2400 ng/mL

## Cc1cc(C)c(S(N)(=O)=O)c(C)c1NC(=O)c1sccc1S(=O)(=O)Nc1onc(C)c1Cl
[3]
  Cmax: 2900 ng/mL

## Cc1cc(C)c(NC(=O)c2sccc2S(=O)(=O)Nc2onc(C)c2Cl)c(C(=O)N(C)C)c1
[4]
  half-life: 1.19 h
[5]
  AUC: 27.2 µg·h/mL
[3]
  Cmax: 10900 ng/mL
[1]
  Selectivity: 12300
[2]
  IC50: 0.07 nM

## COc1cc(OC)nc(O[C@H](C(=O)O)C(OC)(c2ccccc2)c2ccccc2)n1
[10]
  Ki: 6 nM
[7]
  Selectivity: 60

## Cc1cc(C)c(NC(=O)c2sccc2S(=O)(=O)Nc2onc(C)c2Cl)c(S(C)(=O)=O)c1
[4]
  half-life: 1.7 h
[5]
  AUC: 28.2 µg·h/mL
[1]
  Selectivity: 325000
[11]
  Cmax: 10300 ng/mL
[2]
  IC50: 0.03 nM

## C/C(=N\O)c1cc(C)cc(C)c1NC(=O)c1sccc1S(=O)(=O)Nc1onc(C)c1Cl
[4]
  half-life: 5.2 h
[5]
  AUC: 39.5 µg·h/mL
[3]
  Cmax: 6920 ng/mL
[1]
  Selectivity: 24500
[2]
  IC50: 0.02 nM

## Cc1cc(C)c(NC(=O)c2sccc2S(=O)(=O)Nc2onc(C)c2Cl)c(C)c1
[1]
  Selectivity: 7000
[2]
  IC50: 0.15 nM

## CCCc1c(O)c(C(C)=O)cc(C(C)=O)c1NC(=O)c1sccc1S(=O)(=O)Nc1onc(C)c1Cl
[12]
  Selectivity: 1000
[2]
  IC50: 12.4 nM

## Cc1cc(C)c(NC(=O)c2sccc2S(=O)(=O)Nc2onc(C)c2Cl)c(C(=O)C2CCCCC2)c1
[1]
  Selectivity: 13000
[2]
  IC50: 1.37 nM

## CC(=O)OCc1c(C)cc(C)c(NC(=O)c2sccc2S(=O)(=O)Nc2onc(C)c2Cl)c1C
[3]
  Cmax: 3800 ng/mL

## Cc1cc(C)c(NC(=O)c2sccc2S(=O)(=O)Nc2onc(C)c2Cl)c(-c2ncco2)c1
[4]
  half-life: 5.3 h
[5]
  AUC: 362 µg·h/mL
[3]
  Cmax: 66000 ng/mL
[1]
  Selectivity: 119000
[2]
  IC50: 0.08 nM

## Cc1cc(C)c(N(C)C)c(C)c1NC(=O)c1sccc1S(=O)(=O)Nc1onc(C)c1Cl
[3]
  Cmax: 3200 ng/mL

## COc1c(C)cc(C)c(NC(=O)c2sccc2S(=O)(=O)Nc2onc(C)c2Cl)c1C
[3]
  Cmax: 4000 ng/mL

## Cc1cc(C)c(NC(=O)c2sccc2S(=O)(=O)Nc2onc(C)c2Cl)c(C(=O)C2CC2)c1
[4]
  half-life: 5.4 h
[5]
  AUC: 365 µg·h/mL
[3]
  Cmax: 53400 ng/mL
[1]
  Selectivity: 331000
[2]
  IC50: 0.03 nM

## CO/N=C(\C)c1cc(C)cc(C)c1NC(=O)c1sccc1S(=O)(=O)Nc1onc(C)c1Cl
[4]
  half-life: 1.2 h
[5]
  AUC: 33.5 µg·h/mL
[3]
  Cmax: 13800 ng/mL
[1]
  Selectivity: 56000
[2]
  IC50: 0.04 nM

## CCCS(=O)(=O)c1cc(C)cc(C)c1NC(=O)c1sccc1S(=O)(=O)Nc1onc(C)c1Cl
[4]
  half-life: 1.3 h
[5]
  AUC: 5.9 µg·h/mL
[3]
  Cmax: 2900 ng/mL
[1]
  Selectivity: 6100
[2]
  IC50: 0.06 nM

## Cc1cc(C)c(NC(=O)c2sccc2S(=O)(=O)Nc2onc(C)c2Cl)c(C(=O)N(C)CC(C)(C)C)c1
[1]
  Selectivity: 15900
[2]
  IC50: 0.68 nM

## CC(=O)c1cc(C)cc(C)c1NC(=O)c1sc(C)cc1S(=O)(=O)Nc1onc(C)c1Cl
[4]
  half-life: 2.7 h
[5]
  AUC: 327 µg·h/mL
[3]
  Cmax: 68900 ng/mL
[1]
  Selectivity: 4500
[9]
  bioavailability: 49%
[2]
  IC50: 0.21 nM

## CC(C)C[C@@H]1NC(=O)[C@@H](C(C)C)NC(=O)[C@@H]2CCCN2C(=O)[C@@H](CC(=O)O)NC(=O)[C@@H](Cc2c[nH]c3ccccc23)NC1=O [BQ-123] (cyclo(L[dW][dD]P[dV]))
[2]
  IC50: 22 nM
[7]
  Selectivity: 818

## Cc1cc(C)c(NC(=O)c2sccc2S(=O)(=O)Nc2onc(C)c2Cl)c(S(=O)(=O)C(C)C)c1
[1]
  Selectivity: 8800
[2]
  IC50: 0.05 nM

## Cc1cc(C)c(NC(=O)c2sccc2S(=O)(=O)Nc2onc(C)c2Cl)c(C(=O)C(C)C)c1
[3]
  Cmax: 59200 ng/mL
[12]
  Selectivity: 144000
[2]
  IC50: 0.11 nM

## Cc1cc(C)c(NC(=O)c2sccc2S(=O)(=O)Nc2onc(C)c2C)c(C#N)c1C
[4]
  half-life: 5.3 h
[5]
  AUC: 667 µg·h/mL
[3]
  Cmax: 85800 ng/mL
[1]
  Selectivity: 328000
[2]
  IC50: 0.08 nM

## Cc1cc(C)c(NC(=O)c2sccc2S(=O)(=O)Nc2onc(C)c2Cl)c(Cl)c1
[4]
  half-life: 2.6 h
[5]
  AUC: 172 µg·h/mL
[3]
  Cmax: 47500 ng/mL
[1]
  Selectivity: 166000
[2]
  IC50: 0.09 nM

## Cc1cc(C)c(NC(=O)c2sccc2S(=O)(=O)Nc2onc(C)c2Cl)c(C#N)c1C
[4]
  half-life: 5.11 h
[5]
  AUC: 373 µg·h/mL
[3]
  Cmax: 45700 ng/mL
[1]
  Selectivity: 608000
[2]
  IC50: 0.05 nM

## Cc1cc(-c2ncco2)cc(C)c1NC(=O)c1sccc1S(=O)(=O)Nc1onc(C)c1Cl
[1]
  Selectivity: 1900
[2]
  IC50: 1.27 nM

## CCCCN(CCCC)C(=O)CN1C[C@H](c2ccc3c(c2)OCO3)[C@@H](C(=O)O)[C@@H]1c1ccc(OC)cc1
[9]
  bioavailability: 60%

## Cc1cc(C)c(NC(=O)c2sccc2S(=O)(=O)Nc2onc(C)c2Cl)c(-c2ccccc2)c1
[1]
  Selectivity: 1900
[2]
  IC50: 1.47 nM
